According to PubChem BioAssay:
Calls of active or inactive are those of the source.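 How the source made its calls, unless noted: active means fluorescence slope after compound addition differing from the mean of all tested samples at 99.7% confidence, mostly higher but some lower; inactive means the rest.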

How the values were obtained:
[1] = inhibitors of TNFa-induced NFkB p65 translocation, primary screen, imaging, HUVEC, MLSMR starter and 10KST1 sets (AID 438;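 active means inhibition above 20% together with a positive visual image hit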;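 further: compound added about 3h40 before a 20 min TNFalpha stimulation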;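 on inhibition: signal is the nuclear over cytoplasmic p65 intensity ratio per well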); conditions: HUVEC TNFa-induced p65 nuclear translocation; cell count: measured here: nuclei count (cytotoxicity indicator), at 2.08 µM; inhibition: at 2 µM, stronger effect = higher value, 0% TNFa-plus-vehicle, 100% no-TNFa wells
[2] = reduction of polyQ htt aggregates in cells – imaging, exon1htt(103Q)mCFP cells, high-content imaging, primary screen (AID 483;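 active means visual image review flags a hit and inhibition of aggregation exceeds 20%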;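 further: compound exposure lasted 3 days before fixation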;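 on nuclei count: percent of the per-plate median nuclei count of sample wells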); conditions: exon1htt(103Q)mCFP cell line, aggregate imaging, at 2 µM; inhibition of aggregation: stronger effect = higher value; nuclei count: measured here: cell count, toxicity
[3] = endothelial E-selectin expression blockers – imaging, HUVEC, immunofluorescence, MLSMR starter and 10KST1 sets, primary screen (AID 487;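 active means visually confirmed hit in the image check and inhibition above 20%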;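 on inhibition: signal is fraction of cell area covered by stained E-selectin grains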;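 on nuclei count: 100% = median nuclei count of all wells on the same plate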); conditions: HUVEC TNFalpha-induced E-selectin immunofluorescence imaging, at 2 µM; inhibition: stronger effect = higher value; nuclei count: measured here: cell number, toxicity
[4] = molecular target: Voltage-gated potassium channel subunit beta-2 (Rattus norvegicus) (UniProt P62483); assay: inhibitors of rat Kvbeta2 reductase activity – biochemical, NADPH fluorescence, primary screen (AID 622;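 active means fluorescence slope higher than the sample average by over 3 SD, cut at about -0.22 in these data, passing the limit was not always enough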;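 further: slope of raw intensity against log time taken from 70 to 1610 s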); conditions: recombinant KvBeta, 4-cyanobenzaldehyde reduction, at 10 µM, stronger effect = higher value
Chain of Voltage-gated potassium channel subunit beta-2 (Rattus norvegicus) (P62483 whole entry, looked up): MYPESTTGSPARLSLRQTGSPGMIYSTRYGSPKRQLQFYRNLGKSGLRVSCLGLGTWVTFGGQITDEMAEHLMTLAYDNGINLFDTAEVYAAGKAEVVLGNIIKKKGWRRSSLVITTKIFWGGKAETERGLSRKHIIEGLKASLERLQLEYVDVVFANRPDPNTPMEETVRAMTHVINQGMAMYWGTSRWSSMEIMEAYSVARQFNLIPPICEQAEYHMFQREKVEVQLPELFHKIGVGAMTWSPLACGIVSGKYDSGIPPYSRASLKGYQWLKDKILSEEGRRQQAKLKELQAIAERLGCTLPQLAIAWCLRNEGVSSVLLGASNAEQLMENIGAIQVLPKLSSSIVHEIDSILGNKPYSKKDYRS

[5] = molecular target: Voltage-gated potassium channel subunit beta-2 (Rattus norvegicus) (UniProt P62483); assay: enhancers of rat Kvbeta2 NADPH turnover – biochemical, NADPH fluorescence, primary screen (AID 623;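 active means NADPH fluorescence slope more negative than the mean of all samples by about 3 SD, 99.7% confidence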;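 further: fluorescence intensity change per second fitted from 20 to 320 s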); conditions: Recombinant KvBeta, NADPH fluorescence decrease slope, 10 min; at 10 µM; stronger effect = lower value
[6] = molecular target: Muscarinic acetylcholine receptor M4 (Homo sapiens) (UniProt P08173); assay: M4-linked GIRK flux change, two-sided – cell-based, HEK293 M4/GIRK, thallium flux, BTC-AM, M4 allosteric agonist project, primary screen (AID 625); conditions: at 10 µM, actives lie on both sides;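 further: thallium influx through GIRK channels coupled to M4 in HEK293 cells with BTC-AM dye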
Chain of Muscarinic acetylcholine receptor M4 (Homo sapiens) (P08173 whole entry, looked up): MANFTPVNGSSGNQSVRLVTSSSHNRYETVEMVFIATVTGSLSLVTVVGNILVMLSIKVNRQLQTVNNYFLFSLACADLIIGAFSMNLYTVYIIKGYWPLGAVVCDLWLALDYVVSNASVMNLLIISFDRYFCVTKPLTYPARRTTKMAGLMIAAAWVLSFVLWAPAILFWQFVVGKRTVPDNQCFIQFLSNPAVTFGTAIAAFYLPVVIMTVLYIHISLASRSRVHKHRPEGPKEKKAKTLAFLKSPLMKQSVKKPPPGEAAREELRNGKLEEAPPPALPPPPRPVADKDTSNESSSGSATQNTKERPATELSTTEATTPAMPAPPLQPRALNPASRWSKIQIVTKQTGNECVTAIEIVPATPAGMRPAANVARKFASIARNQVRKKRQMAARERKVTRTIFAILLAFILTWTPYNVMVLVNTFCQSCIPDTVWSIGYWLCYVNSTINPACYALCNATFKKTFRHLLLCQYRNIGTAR
Summary of the method: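 assay system = HEK293 cells with M4 receptor and GIRK channels | medium = pH 7.3 thallium assay buffer | doses = 10 µM final, single point | timing = cells overnight at 37 °C, BTC-AM loading 1 h, reads 2 min total | signal = BTC-AM fluorescence, 1 Hz kinetic reads | read-out = post-addition slope, 15–24 s, of baseline-normalized fluorescence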

[7] = blockers of RIG-like receptor reporter activation – cell-based, Sendai virus stimulus, luciferase, 10K MLSCN set, TLR/RLR signaling modifier project, primary screen (AID 602276;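 active means inhibition at or above 50% at 10 µM; inactive means inhibition below 50%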;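 further: firefly luciferase from ISG56 promoter only with Renilla not read in this screen; 0% = Sendai virus plus DMSO and 100% = medium plus DMSO without virus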); conditions: HEK293 RL24 IRF3 luciferase reporter, at 10 µM, stronger effect = higher value
[8] = TLR3 IRF3 reporter activation blockers – cell-based, poly I:C stimulus, luciferase, 10K MLSCN set, primary screen (AID 602277;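 active means inhibition of the reporter signal at or above 50%; inactive means inhibition below 50%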); conditions: HEK293-TLR3 RL24 IRF3 luciferase reporter, at 10 µM, stronger effect = higher value

Row | Compound | cell count [1] | inhibition [1] | inhibition of aggregation [2] | nuclei count [2] [%] | inhibition [3] | nuclei count [3] [%] | fluorescence slope [4] | NADPH fluorescence slope [5] | fluorescence slope [6] | inhibition [7] | inhibition [8]
1 | COc1cccc(-n2c(SCC(=O)OC(C)C)nnc2-c2cccnc2)c1 | 402 | -3.3% (inactive) | -5.3% (inactive) | 96.8 | -29.7% (inactive) | 113 | -0.459 (inactive) | -4.2e-05 (inactive) | 0.00575 (inactive) | 9.67% (inactive) | 13.7% (inactive)
2 | CSc1nnc2n(CCc3ccccc3)c(=O)c3c4c(sc3n12)CCCC4 | 295 | -21.3% (inactive) | -2.1% (inactive) | 106 | -22% (inactive) | 112 | -0.476 (inactive) | -2.9e-05 (inactive) | 0.00521 (inactive) | 7.14% (inactive) | -1.7% (inactive)
3 | C/C(=C\c1cc(C(=O)O)c(C)o1)CO | 417 | 5.1% (inactive) | 4.9% (inactive) | 94.9 | 39.5% (inactive) | 103 | -0.431 (inactive) | -0.00049 (inactive) | 0.00423 (inactive) | -6.67% (inactive) | -4.63% (inactive)
4 | CCN1CCN(c2nc(-c3cccnc3)nc3ccccc23)CC1 | 598 | 11.2% (inactive) | -11.6% (inactive) | 94.7 | -58.2% (inactive) | 103 | -0.468 (inactive) | 2.1e-05 (inactive) | 0.00671 (inactive) | 12.9% (inactive) | 37.7% (inactive)
5 | CS(=O)(=O)c1ncc(Cl)c(C(=O)Nc2ccc(N3CCOCC3)cc2)n1 | 351 | -2.1% (inactive) | -35.6% (inactive) | 112 | 24.9% (inactive) | 111 | -0.46 (inactive) | 2.2e-05 (inactive) | 0.00607 (inactive) | 21.4% (inactive) | 62.8% (active)
6 | O=C(Nc1ccncc1)c1cncc(Br)c1 | 718 | -3% (inactive) | -6.3% (inactive) | 98 | -153% (inactive) | 114 | -0.243 (inactive) | -9.4e-06 (inactive) | 0.00626 (inactive) | 1.8% (inactive) | 0.632% (inactive)
7 | Cc1ccc2nc(CSc3nnc(-c4ccco4)n3-c3ccccc3)cc(=O)n2c1 | 509 | -7.8% (inactive) | -2% (inactive) | 115 | -175% (inactive) | 201 | -0.567 (inactive) | -1.2e-06 (inactive) | 0.00636 (inactive) | -11% (inactive) | -20% (inactive)
8 | Cc1ccc(Oc2ccc(-c3nc(N)nc(N)n3)cc2)cc1 | 366 | -6% (inactive) | 9% (inactive) | 105 | -62.6% (inactive) | 125 | -0.547 (inactive) | -2.9e-05 (inactive) | 0.00425 (inactive) | 7.07% (inactive) | 11.6% (inactive)
9 | COC(=O)C1=C(C)NC(=O)C1(NC(=O)c1cccnc1)C(F)(F)F (stereo not drawn) | 609 | -3.9% (inactive) | -6.9% (inactive) | 87.8 | -68.7% (inactive) | 103 | -0.565 (inactive) | -2.9e-05 (inactive) | 0.00444 (inactive) | -31.4% (inactive) | 56.2% (active)
10 | CCOC(=O)CCC(=O)c1c(C)oc2ccc(OC)cc12 | 447 | -6.3% (inactive) | 4.8% (inactive) | 98.5 | 46.7% (inactive) | 118 | -0.583 (inactive) | 4e-05 (inactive) | 0.00919 (inactive) | -14.6% (inactive) | -30.6% (inactive)
11 | O=C1CN=C(Nc2cccc(C(F)(F)F)c2)N1C1CCCC1 | 421 | 4.8% (inactive) | -11% (inactive) | 107 | -375% (inactive) | 149 | -0.436 (inactive) | -0.000109 (inactive) | 0.00643 (inactive) | -11.3% (inactive) | -11.6% (inactive)
12 | CCCC(C(=O)NCc1ccco1)N(C(=O)CNS(=O)(=O)c1ccc(Cl)cc1)C1CCCC1 (stereo not drawn) | 387 | -0.7% (inactive) | -2.5% (inactive) | 110 | -210% (inactive) | 111 | -0.522 (inactive) | -1.1e-05 (inactive) | 0.00544 (inactive) | 24.7% (inactive) | 25.7% (inactive)
13 | CC(=O)Nc1nc(-c2ccc(Cl)cc2)nc(C)c1C(C)=O | 577 | 0.5% (inactive) | -13.8% (inactive) | 92.9 | -9.1% (inactive) | 90.1 | -0.261 (inactive) | -3.2e-05 (inactive) | 0.00747 (inactive) | 2.94% (inactive) | 6.23% (inactive)
14 | O=C(c1ccc(Cl)c(Cl)c1)N1CCOCC1 | 694 | -9.1% (inactive) | -0.3% (inactive) | 107 | 5.6% (inactive) | 105 | -0.568 (inactive) | -2.1e-05 (inactive) | 0.00532 (inactive) | 3.81% (inactive) | 3.54% (inactive)
15 | COc1cc(C(=O)Nc2cc(Cl)ccc2C)c(-n2cnnn2)cc1OC | 715 | 8.8% (inactive) | 15.8% (inactive) | 83.5 | -62.1% (inactive) | 117 | -0.474 (inactive) | 0.00014 (inactive) | 0.00699 (inactive) | 13.5% (inactive) | 15.4% (inactive)
16 | CCOC(=O)CNS(=O)(=O)c1c(C)noc1C | 562 | -2.5% (inactive) | -0.2% (inactive) | 108 | -40.9% (inactive) | 105 | -0.441 (inactive) | -0.000338 (inactive) | 0.00456 (inactive) | 1.51% (inactive) | 2.6% (inactive)
17 | C=CCSc1nnc(-c2ccccc2NC(C)=O)c(=O)[nH]1 | 765 | -33.6% (inactive) | 8% (inactive) | 102 | -60.3% (inactive) | 107 | -0.468 (inactive) | -0.000277 (inactive) | 0.00542 (inactive) | -0.29% (inactive) | 9.66% (inactive)
18 | N#C/C(C(=O)N1CCOCC1)=C1/SC=C(c2ccccc2)N1c1ccccc1 | 327 | -5.5% (inactive) | 13.8% (inactive) | 96.2 | -118% (inactive) | 118 | -0.277 (inactive) | -3e-05 (inactive) | 0.00553 (inactive) | 12.4% (inactive) | 26.4% (inactive)
19 | C=CCNC(=O)CSc1ccc(Cl)cc1 | 339 | 7.4% (inactive) | -7.8% (inactive) | 96 | -99.8% (inactive) | 101 | -0.448 (inactive) | -0.000358 (inactive) | 0.00478 (inactive) | 5.55% (inactive) | -3.36% (inactive)
20 | CCC(C)NC(=O)CSC1=Nc2ccccc2C2=NC(CC(=O)NCc3ccccc3)C(=O)N12 (stereo not drawn) | 651 | -7.5% (inactive) | -9% (inactive) | 55.7 | -58.9% (inactive) | 89.6 | -0.461 (inactive) | -1.4e-05 (inactive) | 0.00538 (inactive) | 10.6% (inactive) | 26.5% (inactive)
21 | CCCC(=O)Nc1ccc(OCC(=O)OC)cc1 | 402 | -15.4% (inactive) | 5.1% (inactive) | 98.2 | 8% (inactive) | 84.9 | -0.439 (inactive) | -1.2e-05 (inactive) | 0.00585 (inactive) | 11% (inactive) | 21.9% (inactive)
22 | COc1ccccc1N(CC(=O)NCc1ccccc1)S(C)(=O)=O | 665 | -8.2% (inactive) | 6.6% (inactive) | 106 | -67.8% (inactive) | 114 | -0.28 (inactive) | -4.1e-05 (inactive) | 0.00584 (inactive) | -3.25% (inactive) | 14% (inactive)
23 | Cc1ccc(C)c(NC(=O)C2CCC(C)(C(=O)O)C2(C)C)c1 (stereo not drawn) | 352 | -2.5% (inactive) | 6% (inactive) | 98 | -105% (inactive) | 124 | -0.603 (inactive) | 2.7e-06 (inactive) | 0.00734 (inactive) | 15.8% (inactive) | 30.8% (inactive)
24 | O=C(c1ccc(NS(=O)(=O)c2cccs2)cc1)N1CCCCC1 | 287 | 5% (inactive) | -0.8% (inactive) | 74.9 | -31.7% (inactive) | 96.5 | -0.474 (inactive) | -3.6e-05 (inactive) | 0.00524 (inactive) | 0.00146% (inactive) | -12.6% (inactive)
25 | O=c1oc(-c2ccco2)nc2ccccc12 | 460 | 1% (inactive) | 2.1% (inactive) | 92.5 | -332% (inactive) | 132 | -0.559 (inactive) | -4.2e-05 (inactive) | 0.00609 (inactive) | 13.9% (inactive) | 15.3% (inactive)
26 | CC(C)CC(=O)CN1C(=O)C2(OCCO2)c2ccccc21 | 490 | -2.4% (inactive) | 22.6% (inactive) | 100 | 6.8% (inactive) | 94.9 | -0.231 (inactive) | -1.2e-05 (inactive) | 0.00852 (inactive) | 17.6% (inactive) | -9.91% (inactive)
27 | CC(C)c1ccc(NC(=O)C2CC(=O)N(C(C)C)C2)cc1 (stereo not drawn) | 232 | -2.3% (inactive) | 21% (inactive) | 81.7 | -44.3% (inactive) | 108 | -0.558 (inactive) | -6.2e-05 (inactive) | 0.0102 (inactive) | 12.8% (inactive) | -37.1% (inactive)
28 | CCOC(=O)c1sc(NC(=O)CSc2nnc(-c3ccco3)n2CC)c(C(=O)OCC)c1C | 696 | -10.9% (inactive) | -26.7% (inactive) | 104 | -27.8% (inactive) | 92.7 | -0.565 (inactive) | -3.7e-05 (inactive) | 0.00558 (inactive) | -9.39% (inactive) | -38.2% (inactive)
